ROMK mod = ROMK potassium channel modulators, primary screen, cell-based, thallium flux, MLSMR library. Tet-inducible ROMK, thallium flux fluorescence; actives lie on both sides. B-score at 10 µM. 130,000 compounds, 2% hits. AID 1918, 2009;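 active means signal ratio slope over the read window, or its plate-corrected B-score, at least 3 SD from the plate mean, either direction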;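 further: B-score of the F/F0 ratio slope over 7 to 12 s after thallium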
Target sequence (P48048 whole entry, looked up): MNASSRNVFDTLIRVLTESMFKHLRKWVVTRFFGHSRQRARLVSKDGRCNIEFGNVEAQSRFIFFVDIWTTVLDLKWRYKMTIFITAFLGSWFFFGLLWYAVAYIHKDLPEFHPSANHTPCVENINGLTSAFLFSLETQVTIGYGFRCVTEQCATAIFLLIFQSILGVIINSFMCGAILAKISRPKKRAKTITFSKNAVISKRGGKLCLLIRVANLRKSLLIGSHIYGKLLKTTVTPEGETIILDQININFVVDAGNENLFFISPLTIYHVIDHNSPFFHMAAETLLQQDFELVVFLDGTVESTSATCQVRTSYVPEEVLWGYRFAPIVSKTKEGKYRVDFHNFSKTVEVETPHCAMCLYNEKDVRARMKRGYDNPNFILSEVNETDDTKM
Redox H2O2 prof = compounds producing H2O2 with reducing agent – biochemical, NIH compound library profiling, artefact control for MLSCN library redox annotation, primary screen | 200,000 compounds, 0.03% hits | DTT-dependent redox cycling H2O2, phenol red/HRP absorbance; 100% = 100 µM peroxide control, 0% = buffer | activation, % at 10 µM;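 active means activation of at least 50% relative to the plate's high and low controls in the primary single-dose screen; inactive means activation below 50%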;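 further: compound incubated with DTT at 0.8 mM final as the reducing agent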
Autophagy HCS = autophagy modulators in MEF cells, primary screen, imaging, high-content, MEF GFP-LC3 | 190,000 compounds, 0.98% hits | AID 463193, 2010 | MEF GFP-LC3 puncta imaging; test concentration mostly 10 µM | calls only at 10 µM (by protocol);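 active means percentage of spot-positive cells more than 3 SD above its plate mean, without a fluorescence outlier flag or 80% toxicity; inconclusive means no clear call, values can overlap the other calls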;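 further: spot-positive cell cutoff set from DMSO-treated cells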
Dynein transport = inhibitors of GR-EGFP nuclear translocation, primary screen, dynein cargo transport inhibitor project, imaging, high-content, 3617.4 mouse cells. test concentration mostly 20 µM; stimulated with dexamethasone, 1 µM; hits give low values. z-score, hits read low. 220,000 compounds, 0.47% hits. AID 1381, 2008;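 active means plate z-score of nuclear minus cytoplasmic receptor signal below a set negative limit, without overly bright fluorescence or cell loss, cut at about -3.5 in these data, passing the limit was not always enough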;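 further: z-score of nuclear minus cytoplasmic ring GR-EGFP intensity difference per well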
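Schedule: 48 h induction, then 1 h compound, then 30 min agonist, 37 °C. Buffer or medium: tetracycline-free induction medium containing charcoal-stripped FBS. Reagent: 1.0 µM final dexamethasone stimulus. Evaluation: nuclear versus cytoplasmic GR-EGFP signal, averaged per well. Signal: high-content fluorescence imaging after fixation.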
KCC2 mod = KCC2 cotransporter modulators, thallium flux, primary screen, cell-based, HEK293 KCC2, FluoZin-2 fluorescence, MLSMR; Solute carrier family 12 member 5 (Homo sapiens), Q9H2X9; KCC2 cells, thallium flux FluoZin-2 fluorescence; B-score of Tl+ flux slope (higher = more flux/activation; lower = inhibition) at 10 µM; 190,000 compounds, 2.2% hits; AID 1456, 2008;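 active means thallium flux slope and its plate-corrected score both differing from the plate sample mean at a set confidence after two filtering rounds, in either direction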;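 further: slope of fluorescence scaled to starting intensity during 10 to 20 s after thallium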
KCC2 sec1 = KCC2 modulators in sodium-free buffer, confirmation, cell-based, HEK293 KCC2, thallium flux, secondary assay. shares compounds with KCC2 mod. FluoZin2 fluorescence; hits give high values. normalised thallium flux (F/F0 slope) at 10 µM. 3,700 compounds, 15% hits. AID 1713, 2009;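 active means thallium flux slope above the same plate's solvent-only control mean plus 3 SD; inconclusive means the two replicate wells disagree; inactive means no significant difference from solvent-only control wells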
KCC2 bumet counter = thallium flux persisting under bumetanide in KCC2 cells, confirmation, counter-screen for KCC2 modulator project, cell-based, HEK293 KCC2, FluoZin2, secondary assay 3; shares compounds with KCC2 mod; HEK293-KCC2 + bumetanide/ouabain; hits give high values; normalized thallium flux at 10 µM; 3,700 compounds, 49% hits; AID 1714, 2009;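 active means thallium entry rate above the same plate's blocked-transporter control wells by more than 3 SD; inconclusive means the two repeat wells disagree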;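 further: raw slope of fluorescence over initial fluorescence between 10 and 20 s after thallium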
KCC2 sec2 = KCC2 modulators without ouabain present, confirmation, cell-based, HEK293 KCC2, thallium flux, FluoZin2, secondary assay 2. shares compounds with KCC2 mod. thallium flux FluoZin2 fluorescence; actives lie on both sides; F/F0 rise rate, 10–20 s post-thallium. normalized thallium flux at 10 µM. 3,700 compounds, 23% hits;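 active means thallium flux slope more than 3 SD above or below the plate's solvent-only control mean, mostly below; inconclusive means the two repeat wells disagreed; inactive means no significant shift from solvent-only controls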;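 further: raw slope with 0.1% DMSO as baseline and bumetanide as block control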
HEK counter1 = thallium flux modulation in parental HEK cells, confirmation, counter-screen for KCC2 modulator project, cell-based, counterscreen 1; thallium flux rate (normalised fluorescence) at 10 µM; HEK293 parental cells, thallium flux FluoZin2, ouabain; baseline-ratio fluorescence slope, 10–20 s after thallium; shares compounds with KCC2 mod; 3,700 compounds, 46% hits;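 active means thallium flux rate significantly above the same plate's solvent-only control wells, beyond their mean plus 3 SD; inconclusive means the two replicate wells gave conflicting results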
KCC2 retest ouab = KCC2 inhibitors and activators, ouabain retest, confirmation, HEK-KCC2 cells; shares compounds with KCC2 mod; HEK293-KCC2, thallium flux FluoZin2 fluorescence; bidirectional: low = inhibitor, high = activator; raw Tl+ flux slope (below DMSO = inhibition, above = activation) at 10 µM; 3,700 compounds, 48% hits; AID 1717, 2009;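 active means thallium flux slope beyond 3 SD from same-plate DMSO control mean in most replicates, usually higher, sometimes lower; inconclusive means repeat tests gave conflicting results; inactive means no significant difference from controls in most replicates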;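 further: slope of initial-normalized fluorescence between seconds 10 and 20 after thallium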
HEK counter2 = native HEK Tl+ uptake effects, second counter-screen – HEK cells, counterscreen 2, counter-screen for KCC2 modulator project, confirmation; HEK293 parental, thallium flux FluoZin-2 fluorescence slope; 3,700 compounds, 33% hits; shares compounds with KCC2 mod; thallium flux slope at 10 µM;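 active means thallium flux slope above the same plate's solvent-control mean plus 3 SD in both duplicate wells; inconclusive means duplicate wells that disagreed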;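 further: run without ouabain in cells lacking the KCC2 cotransporter; slope of fluorescence scaled to its starting value between 10 and 20 s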
* = called active by the depositor; i = inactive; ? = inconclusive; nt = no result shown; + = active, no number. The list is not random: actives were taken first. Their share in the collection is about 4.1%.

SMILES | ROMK mod | Redox H2O2 prof | Autophagy HCS | Dynein transport | KCC2 mod | KCC2 sec1 | KCC2 bumet counter | KCC2 sec2 | HEK counter1 | KCC2 retest ouab | HEK counter2
O=C(Nc1ccc(F)cc1)Nc1ccccc1F | 0.056 | 0 | i | 0.72 | -0.22 | nt | nt | nt | nt | nt | nt
CC1=C(C(=O)Nc2ccccc2)C(c2ccco2)C(C#N)=C(SCc2ccccc2)N1 (stereo unspecified) | -1.2 | 0 | i | -0.15 | nt | 0.0075 | 0.0043 | 0.03 | 0.0078 | 0.019 | 0.011
O=C(NC(=S)NCCC1=CCCCC1)c1ccc(Br)o1 | -0.61 | 0 | i | -0.026 | 59* | ? | 0.066* | 0.075* | 0.077* | 0.077* | 0.07*
CC(C)(C)c1ccc(NNC(=O)C2CCC2)cc1 | nt | nt | nt | -0.57 | -0.72 | nt | nt | nt | nt | nt | nt
O=C(Nc1nnc(-c2ccncc2)o1)c1ccc(Br)s1 | 0.42 | 0 | i | 1.4 | 4.6* | 0.017 | 0.0096* | 0.031 | 0.014* | 0.02 | 0.015*
CCOc1ncccc1C(=O)OCC(=O)c1ccc[nH]1 | 0.26 | 2 | i | -1.5 | -4.1* | 0.01 | 0.0069 | 0.033 | 0.0043 | 0.021 | 0.012
CCOC(=O)c1sc(NC(=S)NC(=O)c2ccccc2)nc1C | 1.6 | -1 | i | -0.96 | 54* | 0.0055 | 0.089* | 0.071* | 0.063* | 0.081* | 0.055*
COc1ccc(OC)c2c(C)cc(N3CCN(C(=O)c4ccc(F)cc4)CC3)nc12 | nt | 2 | i | -0.38 | -0.47 | nt | nt | nt | nt | nt | nt
CC(=O)Nc1ccc2nc(NC(=O)c3cccs3)sc2c1 | nt | nt | nt | 0.26 | 4.1* | 0.0052 | ? | 0.03 | 0.0075 | 0.019 | 0.01
COC(=O)c1cc(=O)n(Cc2ccc3c(c2)OCO3)c(=Nc2ccc(F)cc2)s1 | nt | -3 | i | -3.3 | 1 | nt | nt | nt | nt | nt | nt
CC1C(=O)OC(c2ccc(Br)cc2)C(C)(C)C1=O (stereo unspecified) | nt | nt | nt | -0.21 | nt | nt | nt | nt | nt | nt | nt
CCOc1cc(N(CC)CC)ccc1/C=C(/C#N)c1nc2ccccc2[nH]1 | nt | 1 | + | 3.6 | nt | 0.0077* | -0.0033* | 0.029 | ? | 0.0081* | 0.011
O=C1/C(=C/c2ccccc2O)SC(=S)N1Cc1cccnc1 | nt | 0 | i | 0.29 | 10* | 0.0062 | 0.017* | ? | 0.025* | 0.027* | 0.023*
N#C/C(=C(/O)c1cccc(F)c1)c1nc2ccccc2s1 | nt | nt | nt | -0.75 | -3* | 0.0089 | 0.006 | ? | 0.0077 | 0.016* | 0.011
NCCCNC(=O)c1ccc(/C=N/O)nc1 | nt | -1 | i | 0.8 | -0.37 | nt | nt | nt | nt | nt | nt
Cc1cc(C)cc(OCC(=O)NNC(=O)c2cc3ccccc3o2)c1 | 1.1 | 0 | i | -0.34 | 31* | 0.019* | 0.1* | 0.033 | 0.034* | 0.059* | 0.015*
Cc1ccc(C(=O)CC(=O)c2cc(Cl)ccc2O)cc1 | 1 | 0 | i | -0.013 | nt | nt | nt | nt | nt | nt | nt
O=[N+]([O-])c1ccc(Sc2cccc[n+]2[O-])c2nonc12 | nt | nt | nt | 10 | 8.4* | 0.0096 | 0.023* | 0.03 | 0.015* | 0.023 | ?
Cc1cc2cc3c(cc2nc1SCc1ccc(C(=O)O)cc1)OCCO3 | nt | 1 | i | -0.053 | -4.2* | 0.0076 | 0.098* | ? | 0.036* | 0.035* | 0.014*
CC(NCc1ccc(F)cc1)C(=O)Nc1cc(S(=O)(=O)N2CCCCC2)ccc1Cl (stereo unspecified) | 0.92 | -1 | i | 2.3 | -4.7* | 0.01 | 0.008* | ? | 0.0064 | 0.016* | 0.01
CN1CCN(CC(=O)Nc2cc(N(C)C)nc3ccccc23)CC1 | 0.027 | 0 | i | -0.1 | 0.12 | nt | nt | nt | nt | nt | nt
CC(=O)c1cccc(NC(=S)NC(=O)c2ccc(C)cc2)c1 | -0.3 | 0 | i | 0.44 | 7.2* | 0.0059 | 0.013* | 0.029 | 0.011* | ? | 0.012*
CCSC1=C(C#N)C2(CCCCC2)C(C#N)=C(N)N1 | nt | -1 | i | -0.59 | -4.1* | 0.0074 | 0.0054 | 0.03 | ? | 0.019 | 0.0093
CCCCNc1cc(C(=O)O)cc(S(N)(=O)=O)c1Oc1ccccc1 | nt | -1 | i | 1.4 | -6.4* | 0.0063 | 0.0046 | 0.023* | 0.0064 | 0.013* | 0.0094
CCNC(=S)NN=C1CCC(C(C)(C)C)CC1 (stereo unspecified) | 0.29 | 0 | i | -0.76 | 3.3* | 0.0069 | 0.0066* | 0.028 | 0.0092* | 0.02 | 0.011
O=C(CSc1ccccc1)N/N=C/c1ccccc1O | -1 | 0 | i | -1 | -0.13 | nt | nt | nt | nt | nt | nt
